In ChEMBL document CHEMBL2010705, “Design and synthesis of 4-alkynyl pyrazoles as inhibitors of PDE4: a practical access via Pd/C-Cu catalysis” (Bioorg Med Chem Lett, 2012) one finds inhibition and Ratio data, which are given here for twelve compounds.

Calls of active or inactive are those of the source. No cut-off for these calls is given here.

The target in test [1] is 3',5'-cyclic-AMP phosphodiesterase 4B (Homo sapiens) (UniProt Q07343). Kind of test: Inhibition of PDE4B expressed in Sf9 cells using cAMP as substrate at 30 uM preincubated for 15 mins prior substrate addition measured after 1 hr by luminescence-based spectrophotometry. The essentials: (§1)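 10 ng PDE4B enzyme (isolated from Sf9 cells) was preincubated 15 min with compound or DMSO vehicle, then incubated 1 h with 5 µM cAMP using a PDElight HTS cAMP phosphodiesterase kit. The reaction was stopped, then developed with detection reagent for 10 min in the dark. Luminescence (RLU) was read, and % inhibition was calculated as (RLU vehicle − RLU inhibitor)/RLU vehicle × 100.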

The target is the same in test [2]. The test can be described thus: Inhibition of PDE4B expressed in Sf9 cells using cAMP as substrate preincubated for 15 mins prior substrate addition measured after 1 hr by luminescence-based spectrophotometry. The essentials:
as §1

For test [3], the target named is 3',5'-cyclic-AMP phosphodiesterase 4D (Homo sapiens) (UniProt Q08499). Kind of test: Inhibition of PDE4D2 using cAMP as substrate at 30 uM preincubated for 15 mins prior substrate addition measured after 1 hr by luminescence-based spectrophotometry.
A short description of test [4]: Ratio of inhibition of PDE4B over inhibition of PDE4D2.

Sequence of 3',5'-cyclic-AMP phosphodiesterase 4B (Homo sapiens) (Q07343 whole entry): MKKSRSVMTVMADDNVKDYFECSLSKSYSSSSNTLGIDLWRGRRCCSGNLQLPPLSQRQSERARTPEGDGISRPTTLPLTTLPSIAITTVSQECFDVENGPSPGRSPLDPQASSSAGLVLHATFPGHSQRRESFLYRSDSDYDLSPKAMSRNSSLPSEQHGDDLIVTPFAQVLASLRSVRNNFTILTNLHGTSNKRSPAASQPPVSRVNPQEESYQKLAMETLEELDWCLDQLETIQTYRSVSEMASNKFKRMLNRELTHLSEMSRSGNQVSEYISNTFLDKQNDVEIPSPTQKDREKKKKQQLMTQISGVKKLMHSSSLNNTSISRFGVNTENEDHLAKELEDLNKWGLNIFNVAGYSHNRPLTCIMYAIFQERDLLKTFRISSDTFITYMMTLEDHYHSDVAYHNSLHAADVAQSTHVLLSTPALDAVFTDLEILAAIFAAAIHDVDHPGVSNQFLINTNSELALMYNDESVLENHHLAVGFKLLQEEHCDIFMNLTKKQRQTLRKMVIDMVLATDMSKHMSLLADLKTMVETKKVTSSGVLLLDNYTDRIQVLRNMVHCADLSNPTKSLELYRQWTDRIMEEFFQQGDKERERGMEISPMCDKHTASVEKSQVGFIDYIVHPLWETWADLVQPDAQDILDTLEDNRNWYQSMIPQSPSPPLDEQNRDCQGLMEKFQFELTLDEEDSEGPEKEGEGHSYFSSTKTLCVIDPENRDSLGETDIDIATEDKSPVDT
Sequence of 3',5'-cyclic-AMP phosphodiesterase 4D (Homo sapiens) (Q08499 whole entry): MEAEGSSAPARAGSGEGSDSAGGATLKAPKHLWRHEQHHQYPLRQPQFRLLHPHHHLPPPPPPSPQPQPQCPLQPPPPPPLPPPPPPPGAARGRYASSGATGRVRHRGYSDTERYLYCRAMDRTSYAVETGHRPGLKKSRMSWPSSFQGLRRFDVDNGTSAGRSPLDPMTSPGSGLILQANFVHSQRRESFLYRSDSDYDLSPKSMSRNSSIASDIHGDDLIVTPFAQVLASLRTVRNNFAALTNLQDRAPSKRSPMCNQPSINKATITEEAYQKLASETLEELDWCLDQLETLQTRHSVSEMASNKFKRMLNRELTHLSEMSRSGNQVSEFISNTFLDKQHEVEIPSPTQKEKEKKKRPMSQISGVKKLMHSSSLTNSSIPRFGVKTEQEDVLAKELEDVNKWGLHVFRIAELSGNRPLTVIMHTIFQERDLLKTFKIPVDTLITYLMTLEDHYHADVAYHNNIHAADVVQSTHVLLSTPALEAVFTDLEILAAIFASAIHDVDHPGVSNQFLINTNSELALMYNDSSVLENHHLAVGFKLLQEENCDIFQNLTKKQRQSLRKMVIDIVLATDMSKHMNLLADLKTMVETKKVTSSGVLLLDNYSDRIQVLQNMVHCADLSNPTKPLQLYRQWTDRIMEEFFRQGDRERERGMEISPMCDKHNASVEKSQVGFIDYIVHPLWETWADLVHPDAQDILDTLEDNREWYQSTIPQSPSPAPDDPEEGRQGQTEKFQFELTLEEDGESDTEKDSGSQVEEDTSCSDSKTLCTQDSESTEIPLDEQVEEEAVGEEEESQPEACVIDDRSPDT

For the compound `CCOC(=O)c1nn(C)c(-c2cccc(Cl)c2)c1C#CCO`, the inhibition – broadly, the drop in the measured response relative to a control, in per cent – in test [1] stood at 69.1%. Turning to `CCOC(=O)c1nn(C)c(-c2cccc(Cl)c2)c1C#CCCCC#N`, the inhibition was 73.4% in test [1], “Dose-dependent effect” in test [2] and 20% in test [3]. In addition, the Ratio in test [4] was 2. On to `Cc1c(C#Cc2ccccc2)cnn1C`, for which, in test [2], the inhibition entry is “Active”.

Turning to `CCOC(=O)c1n[nH]c(-c2cccc(Cl)c2)c1C#CCCCC#N`, the figures for the inhibition in test [1] and in test [3] were 71.1% and 20%, respectively. In test [4], the Ratio amounted to 2. For the compound `CCOC(=O)c1nn(C)c(-c2cccc(Cl)c2)c1C#CC(C)(C)O`, in test [1], the inhibition was 67.3%. In test [1], `CCOC(=O)c1nn(C)c(-c2cccc(Cl)c2)c1C#CCCO` returned an inhibition of 59.2%. Regarding `Cc1nn(C)c(C)c1C#Cc1ccccc1`, the inhibition result in test [2] is “Active”. On to `CCOC(=O)c1n[nH]c(-c2cccc(Cl)c2)c1C#Cc1ccccc1`, for which the inhibition was found to be 70% in test [1] and 20% in test [3]. In test [4], the Ratio worked out at 2. On to `CCOC(=O)c1n[nH]c(-c2cccc(Cl)c2)c1C#CCCO`, for which the inhibition in test [1] was determined as 65.1%.

As to `CCOC(=O)c1n[nH]c(-c2cccc(Cl)c2)c1C#CC1(O)CCCCC1`, in test [1], the inhibition stood at 21.1%. The compound `CCOC(=O)c1n[nH]c(-c2cccc(Cl)c2)c1C#CCO` showed an inhibition in test [1] of 68.1%. With `CCOC(=O)c1n[nH]c(-c2cccc(Cl)c2)c1C#CC(C)(C)O`, the inhibition is 70% in test [1] and 20% in test [3]. In addition, the Ratio in test [4] came to 2.
